Hits are enriched below; roughly 2.1% of the tested compounds scored in any of these assays.
EWS-Fli block = blocks EWS/Fli oncoprotein-driven transcription; A673 NR0B1-luciferase reporter, viability-normalised; hit rate 0.67% among 350,000; inhibition, % at 12.6 µM;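 active means mean inhibition of at least 50% after viability correction, with every replicate also passing that limit; inconclusive means mean reaches 50% but only one of two replicates passes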;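 further: firefly luciferase signal divided by Alamar Blue viability fluorescence both relative to DMSO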
XiGFP reactiv = X-chromosome reactivation activator | XiGFP mouse fibroblasts, % GFP-positive cells imaging, 3 d; cells co-treated with 5-aza-dC sensitizer; scaled so ellipticine positive control = 100% | activation, % at 7.58 µM | hit rate 0.055% among 360,000 | AID 743238;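 active means mean normalized replicate activation at least 10% and every replicate at or above 10%; inconclusive means only one of the two criteria met; inactive means mean below 10% and not all replicates reach 10%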;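 further: 0% = median of on-plate neutral control wells and 100% = ellipticine 6 µM median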
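material = 68-5-11 XiGFP fibroblast line | medium = DMEM plus 5-aza-dC sensitizer | schedule = 3 days compound exposure | benchmarks = positive control ellipticine, 6 µM final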
AF4-AF9 inh = blocks AF4 peptide binding to human AF9; P42568; AlphaScreen, biotin-AF4 peptide binding to FLAG-AF9; inhibition, % at 10 µM; hit rate 0.47% among 350,000; AID 651704;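 active means every replicate reaching a set inhibition limit, whatever the replicate mean, cut at about 25% in these data; inconclusive means mean inhibition reaches that limit but some replicates miss it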;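 further: 0% = plate neutral control median and 100% = total signal loss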
Target sequence (P42568 whole entry, looked up): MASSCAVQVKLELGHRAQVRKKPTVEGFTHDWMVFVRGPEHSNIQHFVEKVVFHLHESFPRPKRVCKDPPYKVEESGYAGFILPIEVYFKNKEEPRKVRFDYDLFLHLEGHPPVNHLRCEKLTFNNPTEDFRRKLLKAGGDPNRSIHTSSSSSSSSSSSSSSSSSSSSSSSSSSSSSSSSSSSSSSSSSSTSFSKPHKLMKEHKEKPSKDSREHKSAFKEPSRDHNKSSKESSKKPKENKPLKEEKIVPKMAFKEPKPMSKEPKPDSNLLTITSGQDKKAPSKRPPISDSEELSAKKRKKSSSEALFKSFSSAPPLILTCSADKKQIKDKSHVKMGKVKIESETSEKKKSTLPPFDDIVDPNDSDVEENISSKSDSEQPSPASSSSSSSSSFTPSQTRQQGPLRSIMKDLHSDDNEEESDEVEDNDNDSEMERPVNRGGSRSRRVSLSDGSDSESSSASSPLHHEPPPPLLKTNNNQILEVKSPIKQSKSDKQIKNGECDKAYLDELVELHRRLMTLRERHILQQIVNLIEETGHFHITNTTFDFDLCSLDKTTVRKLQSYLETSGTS
PGC1a acetyl inh = PGC1a acetylation modulation, inhibitor mode | hit rate 0.17% among 350,000 | U2OS PGC1a acetylation, AlphaScreen anti-acetyl-lysine; with virally co-expressed GCN5 acetyltransferase | inhibition, % at 15.6 µM;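 active means every replicate shows inhibition of at least 40%; inconclusive means mean inhibition at least 40% but some replicate below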;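 further: 0% = neutral control wells and 100% = positive control wells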
PAX8 inh HTS = PAX8 transcriptional activity inhibition; AID 652154; inhibition, % at 12.6 µM; RMG-I TPO-luciferase reporter, SteadyGlo, 24 h; hit rate 1.2% among 360,000;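 active means mean replicate inhibition at least 60% with every replicate also reaching 60%; inconclusive means only one of the two criteria is met; inactive means mean below 60% and not all replicates reaching 60%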;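 further: luciferase light reporting Pax8 driven TPO promoter activity; plate controls were median of neutral control wells for no effect and mitoxantrone controls for full effect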
GSIS activator = GLuc luminescence reporter in INS-1E cells, primary screen for activators of glucose-dependent secretion of insulin; activation, % at 16.6 µM; INS-1E GLuc reporter insulin secretion, 2-3 h; hit rate 0.61% among 370,000; AID 743287;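 active means lowest replicate activation of at least 40%, so every replicate reaches that level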;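 further: 0% = median of neutral control wells and 100% = median of IBMX positive control wells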
* = called active by the depositor; ? = inconclusive; . = no result shown; ! = not active in a repeat.

SMILES	EWS-Fli block	XiGFP reactiv	AF4-AF9 inh	PGC1a acetyl inh	PAX8 inh HTS	GSIS activator
COc1ccc(-c2nc3ccccc3c(=O)[nH]2)cc1	-44	0	-2	-7	-39	-2
C[C@@H]1CCCCO[C@@H](CN(C)Cc2ccc(Cl)c(Cl)c2)[C@H](C)CN([C@H](C)CO)C(=O)c2cc(NS(=O)(=O)c3ccccc3)ccc2O1	4	0	6	17	93*	-29
COc1ccc(-c2ccc3c(c2)[C@@H]2[C@@H](CCN2C(=O)Nc2ccc(F)cc2)[C@H](CO)N3C)cc1	2	0	30*	-11	54	-47
C=CCNS(=O)(=O)c1cccc2cc(C(=O)O)c(O)cc12	.	.	.	95*	-2	6
C[C@@H]1CCCCO[C@H](CN(C)C(=O)CCCN(C)C)[C@@H](C)CN([C@@H](C)CO)C(=O)c2cc(NC(=O)Nc3cccc4ccccc34)ccc2O1	0	0	18	-1	-6	-18
COc1ccc(CCNc2ncnc3[nH]ncc23)cc1OC	.	.	.	1	.	.
Cc1ccccc1Nc1c(-c2ccncc2)nc2ccc(Cl)cn12	14	0	-2	.	8	40*
O=C(C1CCCC1)N1CC(=O)N2[C@H](CO)[C@H](c3ccc(-c4cccnc4)cc3)[C@H]2C1	-3	0	-2	.	.	8
COc1ccc(N2CCN(C(=O)COC(=O)CCc3ccccc3)CC2)cc1	-3	0	-4	6	77*	.
Cc1noc(C)c1S(=O)(=O)Nc1ccc2c(c1)C(=O)N([C@@H](C)CO)C[C@@H](C)[C@H](CN(C)Cc1ccc(Cl)c(Cl)c1)O2	-18	0	-1	-1	.	3
C[C@H](CO)N1C[C@H](C)[C@H](CN(C)S(=O)(=O)c2cccs2)OCCCC[C@H](C)Oc2ccc(NC(=O)NC3CCCCC3)cc2C1=O	14	0	.	3	104*	-13
CCc1n[n+](CC(=O)c2ccccc2)c(N)s1	59*	0	1	.	30	5
COc1ccc([C@H]2CC(=O)C=C(c3cc(Br)ccc3OC)C2)cc1	26	0	3	2	30	3
O=c1[nH]c2cc(Cl)ccc2n(CCNc2ncc(C(F)(F)F)cc2Cl)c1=O	.	.	.	-2	.	72*
CCN1CCN(CCCNC(=O)c2ccc3c(c2)N(Cc2ccccc2)CCS3)CC1	11	0	17	6	9	43*
O=C(NC1CCCCC1)c1n[nH]c2c1CCCCC2	79*	0	0	.	55	-15
O=C1NC[C@H](c2ccccc2)OC(=O)[C@H](Cc2ccc(F)cc2)C/C=C\C[C@H]1CC(=O)N(CCO)Cc1ccccc1	24	0	1	5	83*	-26
CCOc1ccccc1C1C2=C(COC2=O)Nc2cc3c(cc21)OCO3 (centres undefined)	47	1	8	.	88*	2
C(=N\Nc1nc2ccccc2[nH]1)/c1ccc2ncccc2c1	40	0	.	49*	-32	10
C=C1C(=O)O[C@H]2[C@@H]1CC/C(CO)=C\CC[C@@]1(C)O[C@@H]21	11	.	-3	-61	83*	.
COc1ccc(S(=O)(=O)N(C)c2ccc(C(=O)N3CCCC3)cc2)cc1OC	4	0	-1	-2	-13	43*
CC(C)CC#Cc1ccc2c(c1)O[C@@H](CN(C)Cc1ccccn1)[C@H](C)CN([C@@H](C)CO)S2(=O)=O	19	0	5	7	50	-18
C[C@@H]1CCCCO[C@@H](CN(C)CC2CCCCC2)[C@H](C)CN([C@@H](C)CO)C(=O)c2cc(NC(=O)Nc3ccc(C(F)(F)F)cc3)ccc2O1	76*	0	0	7	17	-20
Cc1cc(C)nc(Sc2ccc([N+](=O)[O-])cc2[N+](=O)[O-])n1	.	1	.	.	94*	6
COc1ccc(CCN(C)C(=O)CCNS(=O)(=O)c2ccccc2C(F)(F)F)cc1OC	5	0	-4	5	3	41*
SMILES	EWS-Fli block	XiGFP reactiv	AF4-AF9 inh	PGC1a acetyl inh	PAX8 inh HTS	GSIS activator
O=C(Nc1ccc(F)cc1)N[C@H]1C=C[C@H](CC(=O)N2CCOCC2)O[C@@H]1CO	10	0	2	5	2	2
NC(=O)c1ncn2c(=O)n(CCCl)nnc12	11	0	-8	.	81*	7
O=C(Nc1ccccc1)Nc1cccc(Cl)c1	.	.	.	5	.	-26
Cc1cc(N(C)C)ccc1N=Nc1ccc(N)cc1	-6	0	23	.	-98	-4
COc1ccc(NC(=O)Nc2ccc3c(c2)C(=O)N([C@H](C)CO)C[C@H](C)[C@H](CN(C)S(=O)(=O)c2ccc(C)cc2)O3)cc1	14	0	2	1	7	-49
CC(C)(C)c1ccc(C2CC2C(=O)N/N=C\c2ccc[nH]2)cc1 (centres undefined)	62*	0	15	36	53	59*
Cc1cc(C2CCCCC2)n(O)c(=O)c1	31	0	4	14	73*	.
C[C@H](CO)N1C[C@H](C)[C@@H](CN(C)C(=O)c2cnccn2)Oc2cc(C#CC3CC3)ccc2S1(=O)=O	0	0	-2	0	.	-5
COc1cccc(CN2[C@H](CO)[C@H](c3ccccc3)C23CN(C(=O)C2CCCCC2)C3)c1	-6	0	2	-2	10	-15
Cc1ccccc1-c1ccc2c(c1)O[C@@H](CN(C)C(=O)Nc1ccc(C(F)(F)F)cc1)[C@@H](C)CN([C@@H](C)CO)S2(=O)=O	24	0	-3	11	14	-6
CNC[C@H]1OCCCC[C@H](C)Oc2ccc(NC(=O)Nc3ccccc3)cc2C(=O)N([C@@H](C)CO)C[C@@H]1C	0	0	3	13	1	21
CCN1CCN(C(c2ccc(C(F)(F)F)cc2)c2ccc3cccnc3c2O)CC1 (centres undefined)	5	0	85*	14	?	-31
C[C@H]1CCCCO[C@@H](CN(C)S(=O)(=O)c2cccs2)[C@@H](C)CN([C@@H](C)CO)C(=O)c2cc(NC(=O)C3CCCCC3)ccc2O1	11	0	0	-7	.	-7
COc1ccccc1NC(=O)c1nc(S(=O)(=O)Cc2ccccc2)ncc1Cl	59*	3	1	-23	130*	47

High-throughput results: PubChem BioAssay, Broad Institute
